Measured values published in PMC7396962 (Xenobiotica; the fate of foreign compounds in biological …, 2020).
In brackets after ≈: the same amount, converted by molar mass.

Experiments:
[1] = system: expressed human CYP enzymes; test: Reaction phenotyping with twelve expressed CYP enzymes; assay type: in vitro ADME
Summary of the method: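 Twelve expressed human CYPs (1–1.2 mg/mL) with test compound 0.16–80 μM, NADPH 1 mM and MgCl2 in 50 mM Tris-HCl pH 7.4, 37 °C, 60 min. Controls lacked NADPH. Acetonitrile quench, then UHPLC-UV/Q-TOF MS. Formation rates given as pmol/min/mg protein. Kinetics fitted after Eadie–Hofstee inspection; CLint = Vmax/Km; triplicate.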

UGT1A1 [2] = target: T1, UGT1A1 (Homo sapiens, UniProt P22309); assay type: in vitro ADME; details: panel of HLMs (n = 9), substrate 10 μM, p = 0.049
T1 sequence (P22309 26-533): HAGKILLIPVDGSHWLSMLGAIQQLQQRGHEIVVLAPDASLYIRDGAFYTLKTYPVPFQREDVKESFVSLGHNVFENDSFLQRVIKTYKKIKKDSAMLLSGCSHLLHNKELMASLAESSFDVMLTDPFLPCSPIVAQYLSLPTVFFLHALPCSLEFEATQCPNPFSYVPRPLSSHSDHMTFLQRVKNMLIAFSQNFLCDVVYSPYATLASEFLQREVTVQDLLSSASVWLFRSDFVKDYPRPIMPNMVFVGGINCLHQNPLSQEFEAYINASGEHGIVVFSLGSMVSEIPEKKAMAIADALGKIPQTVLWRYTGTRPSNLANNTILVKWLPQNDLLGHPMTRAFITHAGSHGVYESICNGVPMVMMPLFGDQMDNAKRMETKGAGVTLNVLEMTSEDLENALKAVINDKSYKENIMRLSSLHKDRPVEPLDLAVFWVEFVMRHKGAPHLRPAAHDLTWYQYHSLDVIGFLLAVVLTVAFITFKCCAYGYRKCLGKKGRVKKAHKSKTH

UGT1A1 [3] = target: T1, UGT1A1; test: Glucuronidation of CA by recombinant UGT1A1; assay type: in vitro ADME; details: formation of the glucuronide from CA
UGT1A8 = target: T2, UGT1A8 (Homo sapiens, UniProt Q9HAW9); test: Glucuronidation of CA by recombinant UGT1A8; assay type: in vitro ADME; details: formation of the glucuronide from CA
T2 sequence (Q9HAW9 26-530): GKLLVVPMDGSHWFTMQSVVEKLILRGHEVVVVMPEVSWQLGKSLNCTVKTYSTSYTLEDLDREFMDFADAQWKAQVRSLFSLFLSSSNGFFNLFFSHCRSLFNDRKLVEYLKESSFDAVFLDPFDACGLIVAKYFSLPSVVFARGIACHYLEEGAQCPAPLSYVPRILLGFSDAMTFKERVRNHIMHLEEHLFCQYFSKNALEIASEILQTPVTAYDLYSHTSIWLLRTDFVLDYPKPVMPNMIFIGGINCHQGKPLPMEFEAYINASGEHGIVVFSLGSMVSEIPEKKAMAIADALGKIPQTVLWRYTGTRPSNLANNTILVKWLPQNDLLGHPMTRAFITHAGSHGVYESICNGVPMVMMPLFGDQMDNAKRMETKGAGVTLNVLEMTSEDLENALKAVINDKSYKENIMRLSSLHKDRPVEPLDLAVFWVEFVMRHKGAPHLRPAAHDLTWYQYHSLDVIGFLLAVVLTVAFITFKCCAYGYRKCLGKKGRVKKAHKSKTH

CYP2C8 = target: T3, CYP2C8 (Homo sapiens, UniProt P10632); assay type: in vitro ADME; details: panel of HLMs (n = 9), substrate 10 μM, p = 0.001
T3 sequence (P10632 1-490): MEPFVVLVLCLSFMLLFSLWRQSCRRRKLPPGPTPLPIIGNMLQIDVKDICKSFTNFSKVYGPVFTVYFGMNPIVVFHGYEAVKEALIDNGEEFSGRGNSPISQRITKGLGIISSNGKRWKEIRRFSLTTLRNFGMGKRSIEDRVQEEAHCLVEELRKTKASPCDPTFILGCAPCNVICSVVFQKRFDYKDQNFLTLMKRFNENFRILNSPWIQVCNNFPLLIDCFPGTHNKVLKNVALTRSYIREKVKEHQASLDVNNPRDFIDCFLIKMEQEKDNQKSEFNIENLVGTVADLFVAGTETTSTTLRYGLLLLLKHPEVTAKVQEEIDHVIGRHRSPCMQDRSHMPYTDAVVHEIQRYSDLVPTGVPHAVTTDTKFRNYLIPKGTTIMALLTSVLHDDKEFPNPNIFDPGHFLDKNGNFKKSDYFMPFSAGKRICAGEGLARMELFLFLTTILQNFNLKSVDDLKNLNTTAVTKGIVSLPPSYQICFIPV
Summary of the method: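 Nine individual human liver microsomes (1 mg/mL) each incubated with test compound at 10 μM plus 1 mM NADPH, pH 7.4, 37 °C, 60 min. Oxidation rates correlated by linear regression (r) with each donor's paclitaxel 6-hydroxylation activity. p < 0.05 taken as significant.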

[4] = system: HepG2 hepatocellular carcinoma cell line; details: cited from earlier work
[5] = system: severe acute respiratory syndrome coronavirus papain-like protease; details: read-out: inhibitory effects on severe acute respiratory syndrome coronavirus papain-like protease; cited from earlier work
pooled HLM = test: Glucuronidation of CA in pooled HLM; assay type: in vitro ADME, human; details: higher than phase I metabolism
Summary of the method: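 Pooled human liver microsomes (1 mg/mL) with test compound 0.16–80 μM, UDPGA 3.5 mM, alamethicin 22 μg/mL, saccharolactone 4.4 mM and MgCl2 0.88 mM in Tris-HCl pH 7.4, 37 °C for 60 min. Phase I run in parallel with 1 mM NADPH. Metabolites quantified by UHPLC-UV (270 nm) as parent equivalents; kinetics fitted by model, CLint = Vmax/Km; triplicate.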

UGT1A9 = target: T4, UGT1A9 (Homo sapiens, UniProt O60656); test: Glucuronidation of CA by recombinant UGT1A9; assay type: in vitro ADME; details: formation of the glucuronide from CA
T4 sequence (O60656 26-530): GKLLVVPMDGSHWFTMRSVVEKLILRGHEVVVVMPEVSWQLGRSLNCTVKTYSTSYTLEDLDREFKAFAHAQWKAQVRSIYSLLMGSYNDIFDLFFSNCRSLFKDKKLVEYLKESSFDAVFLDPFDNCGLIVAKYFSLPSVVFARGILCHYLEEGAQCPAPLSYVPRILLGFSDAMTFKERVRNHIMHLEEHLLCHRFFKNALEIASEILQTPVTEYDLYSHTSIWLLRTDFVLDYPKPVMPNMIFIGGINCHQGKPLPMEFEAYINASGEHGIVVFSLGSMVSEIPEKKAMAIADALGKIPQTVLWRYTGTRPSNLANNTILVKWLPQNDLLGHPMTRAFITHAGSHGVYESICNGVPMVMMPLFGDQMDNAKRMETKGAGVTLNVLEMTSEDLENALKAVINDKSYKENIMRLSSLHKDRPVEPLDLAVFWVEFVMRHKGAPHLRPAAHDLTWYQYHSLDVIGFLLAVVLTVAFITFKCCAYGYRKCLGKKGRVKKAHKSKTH

Question: What does the source list for CC(C)=CCC/C(C)=C/Cc1cc(-c2coc3cc(O)ccc3c2=O)ccc1O [CA, Corylifol A]?
Answer: metabolism of CA ([1]; CYP1A2, 1B1, 2A6, 2B6, 2E1, 3A4 and 3A5): cannot metabolize CA at all; CLint values (phase I metabolic activities) ([1]; range over CYP1A1, 2C8 and 2C19): 13.01 to 49.36 µL/min/mg; correlation (r) between CA-7-O-glucuronidation and β-estradiol-3-O-glucuronidation (UGT1A1 [2]): 0.668; CLint (UGT1A1 [3]): 284.07 µL/min/mg; CLint (UGT1A8): 135.59 µL/min/mg; correlation (r) between CA-mono-oxidation and paclitaxel-6-hydroxylation (CYP2C8): 0.921; IC50, cytotoxic activity [4]: 4.6 mg/L (≈ 11.8 µM); IC50 [5]: 32.3 ± 3.2 µM; intrinsic clearance value of glucuronidation relative to phase I metabolism (pooled HLM): 4 fold; CLint (UGT1A9): 191.94 µL/min/mg
